Measured values taken from ChEMBL document CHEMBL5653624 (Biochem Pharmacol, 2016).
The source made the active and inactive calls. No cut-off for these calls is given here.

Columns and labels:
HASMC [1] = assay: Antiinflammatory activity in HASMC cells assessed as effect on LPS/IFNgamma-induced IL-6 gene expression at 2 uM […] and measured after 4 hrs by RT-qPCR analysis; assay type: functional, cell-based; conditions: Homo sapiens
Outline: (§1)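 HBE cells (passage 73–103) or immortalized hASM cells (2–3 donors, passage 27–35), serum-starved. Then 2 μM RGFP966 for 20 h, with LPS/IFNγ for the last 4 h. Total RNA isolated; RT-qPCR by 2−ΔΔCt, fold change versus LPS/IFNγ control. Mean ± SD of 3–5 independent experiments.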

Lung [2] = assay: Antiinflammatory activity in C57bl/6 mouse precision-cut lung slices assessed as upregulation of LPS/IFNgamma-induced IkappaBalpha gene expression at 1 to 10 uM preincubated for 20 hrs followed by LPS/IFNgamma stimulation and measured after 4 hrs by RT-qPCR analysis; assay type: functional, tissue-based; conditions: dose 1-10 µM, time 24.0 hrs
RAW264.7 [3] = assay: Effect on HDAC3-NFkappaB p65 protein-protein interaction in LPS/IFNgamma-stimulated mouse RAW264.7 cells at 1 uM preincubated for 20 hrs followed by LPS/IFNgamma stimulation and measured after 1 hr by immunoprecipitation analysis; assay type: cell-based
Outline: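 RAW 264.7 cells treated for 20 h, then LPS/IFNγ-stimulated. Lysates rotated 4 h at 4 °C and cleared. NF-κB p65 immunoprecipitated with mouse monoclonal antibody overnight at 4 °C, then Protein A/G agarose for 6 h at 4 °C, followed by washes. Immunoblot for HDAC 3, densitometry normalized to NF-κB p65. Mean ± SD of 3 experiments.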

RAW264.7 [4] = assay: Antiinflammatory activity in LPS/IFNgamma-stimulated mouse RAW264.7 cells assessed as effect on NF-kappaB p65 mRNA expression preincubated for 20 hrs followed by LPS/IFNgamma stimulation and measured after 4 hrs by RT-qPCR analysis; assay type: functional, cell-based; conditions: time 24.0 hrs
Lung [5] = assay: Antiinflammatory activity in C57bl/6 mouse precision-cut lung slices assessed as upregulation of LPS/IFNgamma-induced IL-10 gene expression at 1 to 10 uM preincubated for 20 hrs followed by LPS/IFNgamma stimulation and measured after 4 hrs by RT-qPCR analysis relative to control; assay type: functional; conditions: dose 1-10 µM; time 24 hrs
Outline: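 PCLS, 250 μm thick, cut from agarose-filled lungs of male C57bl/6 mice (24–28 g, 8–10 weeks). Three slices per well at 37 °C, 5% CO2. Slices received RGFP966 at 1 and 10 μM final for 20 h, with 10 ng/ml LPS and 10 ng/ml IFNγ stimulation. RNA isolated; RT-qPCR fold change versus LPS/IFNγ control by 2−ΔΔCt. Mean ± SD, n = 3–5.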

HBE [6] = assay: Antiinflammatory activity in HBE cells assessed as effect on LPS/IFNgamma-induced IL-1beta gene expression at 2 uM […] by RT-qPCR analysis; assay type: functional, cell-based; conditions: Homo sapiens; outline: as §1
RAW264.7 [7] = assay: Antiinflammatory activity in LPS/IFNgamma-stimulated mouse RAW264.7 cells assessed as effect on HDAC3 mRNA expression preincubated for 20 hrs followed by LPS/IFNgamma stimulation and measured after 4 hrs by RT-qPCR analysis; assay type: functional, cell-based; conditions: time 24.0 hrs
HASMC [8] = assay: Antiinflammatory activity in HASMC cells assessed as effect on LPS/IFNgamma-induced IL-10 gene expression at 2 uM […] by RT-qPCR analysis; assay type: functional, cell-based; conditions: Homo sapiens; outline: as §1
[9] = target: T1, Histone deacetylase 3 (Mus musculus) (UniProt O88895); assay: Effect on HDAC3 nuclear localization in LPS/IFNgamma-stimulated mouse RAW264.7 cells preincubated for 20 hrs followed by LPS/IFNgamma stimulation and measured after 1 hr by Western blot analysis; assay type: cell-based
T1 sequence (whole entry): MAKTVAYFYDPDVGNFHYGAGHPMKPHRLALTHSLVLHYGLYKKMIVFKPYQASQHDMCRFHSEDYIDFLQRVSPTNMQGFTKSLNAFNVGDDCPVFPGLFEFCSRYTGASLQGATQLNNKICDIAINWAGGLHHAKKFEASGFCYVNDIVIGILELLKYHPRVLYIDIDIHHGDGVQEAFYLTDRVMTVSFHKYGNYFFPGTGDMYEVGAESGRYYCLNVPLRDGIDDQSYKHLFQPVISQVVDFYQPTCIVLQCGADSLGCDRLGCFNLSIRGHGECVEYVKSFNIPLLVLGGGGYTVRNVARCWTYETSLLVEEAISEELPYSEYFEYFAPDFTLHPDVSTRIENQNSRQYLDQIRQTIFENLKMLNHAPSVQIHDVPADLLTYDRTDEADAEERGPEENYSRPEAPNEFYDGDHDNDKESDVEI
Outline: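 RAW 264.7 cells treated for 20 h, then 1 h LPS/IFNγ, and fractionated into nuclear and cytosolic parts. Fractions immunoblotted, with PARP-1 and β-actin as internal controls. Densitometry with vehicle control set at 100%. Mean ± SD of 3–4 independent experiments.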

RAW264.7 [10] = assay: Cytotoxicity against mouse RAW264.7 cells assessed as reduction in cell viability at 1 uM measured after 20 hrs by MTS assay; assay type: toxicity, cell-based; conditions: raw264.7, 20 h
Outline: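 MTS viability assay. RAW 264.7 cells seeded at 25,000 cells/cm2; HBE and hASM cells at 70% confluency and serum-starved for 24 h. Exposure for 20 h with LPS/IFNγ stimulation. MTS reagent added for 1 h at 37 °C in the dark, absorbance read at 490 nm. LPS/IFNγ-stimulated cells without inhibitor set at 100%.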

[11] = target: T1, Histone deacetylase 3 (Mus musculus); assay: Inhibition of HDAC3 in mouse RAW264.7 cells assessed as effect on LPS/IFNgamma-induced NF-kappaB p65 nuclear translocation preincubated for 20 hrs followed by LPS/IFNgamma stimulation and measured after 1 hr by immunofluorescence microscopy; assay type: cell-based
Outline: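 RAW 264.7 seeded at 20,000 cells/cm2, 1 μM inhibitor 20 h then 1 h LPS/IFNγ; fixed 4% formaldehyde, permeabilized 0.25% Triton X-100, blocked 5% BSA; rabbit anti-p65 (1:250, 2 h 4 °C) with AlexaFluor488 secondary, Hoechst nuclei; confocal imaging at identical settings; 3 independent experiments.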

Lung [12] = assay: Antiinflammatory activity in C57bl/6 mouse precision-cut lung slices assessed as effect on LPS/IFNgamma-induced HDAC1 expression at 1 to 10 uM preincubated for 20 hrs followed by LPS/IFNgamma stimulation and measured after 4 hrs by Western blot analysis; assay type: functional, tissue-based; conditions: dose 1-10 µM, time 24.0 hrs
HBE [13] = assay: Antiinflammatory activity in HBE cells assessed as effect on LPS/IFNgamma-induced IL-12b gene expression at 2 uM […] by RT-qPCR analysis; assay type: functional, cell-based; conditions: Homo sapiens; outline: as §1
Lung [14] = assay: Antiinflammatory activity in C57bl/6 mouse precision-cut lung slices assessed as effect on LPS/IFNgamma-induced HDAC1 gene expression at 1 to 10 uM preincubated for 20 hrs followed by LPS/IFNgamma stimulation and measured after 4 hrs by RT-qPCR analysis; assay type: functional, tissue-based; conditions: dose 1-10 µM, time 24.0 hrs
HASMC [15] = assay: Antiinflammatory activity in HASMC cells assessed as effect on LPS/IFNgamma-induced iNOS gene expression at 2 uM […] and measured after 4 hrs by RT-qPCR analysis; assay type: functional, cell-based; conditions: Homo sapiens; outline: as §1
RAW264.7 [16] = assay: Antiinflammatory activity in LPS/IFNgamma-stimulated mouse RAW264.7 cells assessed as effect on NF-kappaB p65 expression preincubated for 20 hrs followed by LPS/IFNgamma stimulation and measured after 4 hrs by Western blot analysis; assay type: functional, cell-based; conditions: time 24.0 hrs

**Q.** How did the Activity (HASMC [1]) turn out when `Nc1cc(F)ccc1NC(=O)/C=C/c1cnn(C/C=C/c2ccccc2)c1` was run?
**A.** inactive

**Q.** What about the Activity (Lung [2]) of the same compound?
**A.** Active

**Q.** What about the Activity (RAW264.7 [3]) of the same compound?
**A.** inactive

**Q.** And the Activity (RAW264.7 [4])?
**A.** inactive

**Q.** What about the “fold change (FC)” value (Lung [5]) of the same compound?
**A.** 2

**Q.** And the Activity (HBE [6])?
**A.** inactive

**Q.** What about the Activity (RAW264.7 [7]) of the same compound?
**A.** inactive

**Q.** What about the Activity (HASMC [8]) of the same compound?
**A.** inactive

**Q.** What about the Activity [9] of the same compound?
**A.** inactive

**Q.** What about the Activity (RAW264.7 [10]) of the same compound?
**A.** Non-Toxic

**Q.** What about the inhibition [11] of the same compound?
**A.** inactive

**Q.** What about the Activity (Lung [12]) of the same compound?
**A.** inactive

**Q.** What about the Activity (HBE [13]) of the same compound?
**A.** inactive

**Q.** What about the Activity (Lung [14]) of the same compound?
**A.** inactive

**Q.** And the Activity (HASMC [15])?
**A.** inactive

**Q.** And the Activity (RAW264.7 [16])?
**A.** inactive
